# According to ChEMBL document CHEMBL4706495, “A novel class of small molecule inhibitors with radioprotective properties” (Eur J Med Chem, 2020):
# Activity calls are given as the source filed them. No cut-off for these calls is given here.
# Legend:
# HT-29 [1] = test: Cytotoxicity against human HT-29 cells assessed as cell viability at 10 uM measured after 48 hrs by WST-1 assay relative to control; assay type: functional; settings: read-out: Activity
# In short: (§1)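 Ten-line human panel (9 cancer, 1 non-cancerous). Cells were seeded at a pre-established optimal density (500–30 × 10³ per well) and settled overnight. Compounds came from 10 mM DMSO stocks and were tested at two concentrations. WST-1 readout followed the manufacturer's protocol at the end of cultivation. Viability is expressed as % of untreated control cells, mean of three independent experiments.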
# MCF7 [2] = test: Cytotoxicity against human MCF7 cells assessed as cell viability at 10 uM measured after 48 hrs by WST-1 assay relative to control; assay type: functional; settings: read-out: Activity; in short: as §1
# A2780 [3] = test: Cytotoxicity against human A2780 cells assessed as cell viability at 10 uM measured after 48 hrs by WST-1 assay relative to control; assay type: functional; settings: read-out: Activity; in short: as §1
# PANC-1 [4] = test: Cytotoxicity against human PANC-1 cells assessed as cell viability at 10 uM measured after 48 hrs by WST-1 assay relative to control; assay type: functional; settings: read-out: Activity; in short: as §1
# HeLa [5] = test: Cytotoxicity against human HeLa cells assessed as cell viability at 10 uM measured after 48 hrs by WST-1 assay relative to control; assay type: functional; settings: read-out: Activity; in short: as §1
# A2780 [6] = test: Cytotoxicity against human A2780 cells assessed as cell viability at 100 uM measured after 48 hrs by WST-1 assay relative to control; assay type: functional; settings: read-out: Activity; in short: as §1
# A549 [7] = test: Cytotoxicity against human A549 cells assessed as maximum tolerated concentration incubated for 24 hrs by MTT assay; assay type: functional
# In short: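 A-549 cells in DMEM with 10% FBS and 1% penicillin-streptomycin, left to attach overnight. Compounds made up in PBS, serially diluted in DMEM, incubated 24 h, then viability read by MTT reduction against untreated controls on each plate. MTC taken as the highest concentration showing no significant difference from non-treated control (t-test).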
# MCF7 [8] = test: Cytotoxicity against human MCF7 cells assessed as cell viability at 100 uM measured after 48 hrs by WST-1 assay relative to control; assay type: functional; settings: read-out: Activity; in short: as §1
# MOLT-4 [9] = test: Cytotoxicity against human MOLT-4 cells assessed as cell viability at 10 uM measured after 48 hrs by WST-1 assay relative to control; assay type: functional; settings: read-out: Activity; in short: as §1
# A549 [10] = test: Cytotoxicity against human A549 cells assessed as reduction in cell viability incubated for 24 hrs by MTT assay; assay type: functional, cell-based; settings: A549, 24 h
# In short: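 A-549 cells in DMEM with 10% FBS and 1% penicillin-streptomycin were attached overnight. Compounds were prepared in PBS and serially diluted in DMEM, then incubated 24 h. Viability was read by colorimetric MTT reduction against an untreated control on each plate (100%). IC50 came from four-parameter nonlinear regression of the log concentration-response curve, mean ± SEM. MTC is the highest concentration not differing from control (t-test).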
# Jurkat [11] = test: Cytotoxicity against human Jurkat cells assessed as cell viability at 10 uM measured after 48 hrs by WST-1 assay relative to control; assay type: functional; settings: read-out: Activity; in short: as §1
# HT-29 [12] = test: Cytotoxicity against human HT-29 cells assessed as cell viability at 100 uM measured after 48 hrs by WST-1 assay relative to control; assay type: functional; settings: read-out: Activity; in short: as §1
# Jurkat [13] = test: Cytotoxicity against human Jurkat cells assessed as cell viability at 100 uM measured after 48 hrs by WST-1 assay relative to control; assay type: functional; settings: read-out: Activity; in short: as §1
# MOLT-4 [14] = test: Cytotoxicity against human MOLT-4 cells assessed as cell viability at 100 uM measured after 48 hrs by WST-1 assay relative to control; assay type: functional; settings: read-out: Activity; in short: as §1
# HeLa [15] = test: Cytotoxicity against human HeLa cells assessed as cell viability at 100 uM measured after 48 hrs by WST-1 assay relative to control; assay type: functional; settings: read-out: Activity; in short: as §1
# MOLT-4 [16] = test: Radioprotective activity against gamma irradiation-induced apoptosis in human MOLT-4 cells assessed as viable cells at 100 uM pretreated with compound for 1 hr followed by gamma irradiation and measured after 24 hrs by annexinV/propidium iodide staining based flow cytometry (reference value: 40 %); assay type: functional; settings: MOLT-4, light or radiation study, time 25 hrs, read-out: Activity
# SAOS-2 [17] = test: Cytotoxicity against human SAOS-2 cells assessed as cell viability at 10 uM measured after 48 hrs by WST-1 assay relative to control; assay type: functional; settings: read-out: Activity; in short: as §1
# A549 [18] = test: Cytotoxicity against human A549 cells assessed as cell viability at 10 uM measured after 48 hrs by WST-1 assay relative to control; assay type: functional; settings: read-out: Activity; in short: as §1
# SAOS-2 [19] = test: Cytotoxicity against human SAOS-2 cells assessed as cell viability at 100 uM measured after 48 hrs by WST-1 assay relative to control; assay type: functional; settings: read-out: Activity; in short: as §1
# PANC-1 [20] = test: Cytotoxicity against human PANC-1 cells assessed as cell viability at 100 uM measured after 48 hrs by WST-1 assay relative to control; assay type: functional; settings: read-out: Activity; in short: as §1
# [21] = Cytotoxicity against human MRC5 cells assessed as cell viability at 10 uM measured after 48 hrs by WST-1 assay relative to control; assay type: cell-based; settings: read-out: Activity; in short: as §1
# [22] = Cytotoxicity against human MRC5 cells assessed as cell viability at 100 uM measured after 48 hrs by WST-1 assay relative to control; assay type: cell-based; settings: read-out: Activity; in short: as §1
# A549 [23] = test: Cytotoxicity against human A549 cells assessed as cell viability at 100 uM measured after 48 hrs by WST-1 assay relative to control; assay type: functional; settings: read-out: Activity; in short: as §1
# Mus musculus [24] = test: Radioprotective activity in C57Bl/6 mouse assessed as median survival time at 100 mg/kg, ip administered 5 min prior to gamma-irradation at 8.5 Gy and measured after 30 days (reference value: 12 days); assay type: functional
# [25] = Toxicity in C57Bl/6 mouse assessed as average body weight at 100 mg/kg, ip and measured immediately (reference value: 26.3 +/- 2.4 g); assay type: organism-based; settings: in vivo
# [26] = Toxicity in C57Bl/6 mouse assessed as mouth death at 100 mg/kg, ip measured after 30 days; assay type: organism-based; settings: in vivo, 720 h, time 30 day
# In short: (§2)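 Safety in C57Bl/6 mice (27 ± 3 g) given a single 100 mg/kg i.p. injection without irradiation. Deaths, adverse effects and body weight followed over 30 days against an untreated control group. Weight reported as change from day 0.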
# Mus musculus [27] = test: Radioprotective activity in C57Bl/6 mouse assessed as increase in absolute T-lymphocytes at 100 mg/kg, ip pretreated with compound for 5 min followed by gamma irradiation at 8.5 Gy and measured after 12 to 30 days by flow cytometry; assay type: functional, organism-based
# In short: (§3)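 C57Bl/6 mice receive 100 mg/kg i.p. 5 min before a single 8.5 Gy ⁶⁰Co γ dose. At 7, 12 and 30 days post-irradiation, 100 µl peripheral blood is stained with anti-CD3ε, CD19 and NK1.1 antibodies for 30 min at 4 °C in the dark. Samples are washed twice and analysed by flow cytometry for T, B and NK cells. Mean ± SEM.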
# [28] = Toxicity in C57Bl/6 mouse assessed as adverse effects at 100 mg/kg, ip measured after 30 days; assay type: organism-based; settings: in vivo, 720 h, time 30 day; in short: as §2
# Mus musculus [29] = test: Radioprotective activity in C57Bl/6 mouse assessed as increase in absolute NK population at 100 mg/kg, ip pretreated with compound for 5 min followed by gamma irradiation at 8.5 Gy and measured after 12 to 30 days by flow cytometry; assay type: functional, organism-based; in short: as §3
# Mus musculus [30] = test: Radioprotective activity in C57Bl/6 mouse assessed as average body weight at 100 mg/kg, ip administered 5 min prior to gamma-irradation at 8.5 Gy and measured immediately (reference value: 25.4 +/- 2.6 g); assay type: functional
# [31] = Toxicity in C57Bl/6 mouse assessed as average body weight at 100 mg/kg, ip measured after 30 days (reference value: 27 +/ 3.2 g); assay type: organism-based; settings: in vivo, 720 h, time 30 day
# Mus musculus [32] = test: Radioprotective activity in C57Bl/6 mouse assessed as increase in absolute B-lymphocytes at 100 mg/kg, ip pretreated with compound for 5 min followed by gamma irradiation at 8.5 Gy and measured after 12 to 30 days by flow cytometry; assay type: functional, organism-based; in short: as §3
# [33] = Toxicity in C57Bl/6 mouse assessed as change in body weight at 100 mg/kg, ip measured after 30 days (reference value: 103 +/- 12 %); assay type: organism-based; settings: in vivo, 720 h, time 30 day
# Mus musculus [34] = test: Radioprotective activity in C57Bl/6 mouse assessed as body weight gain at 100 mg/kg, ip administered 5 min prior to gamma-irradation at 8.5 Gy measured after 30 days relative to control; assay type: functional
# Mus musculus [35] = test: Radioprotective activity in C57Bl/6 mouse assessed as average body weight at 100 mg/kg, ip administered 5 min prior to gamma-irradation at 8.5 Gy and measured after 30 days; assay type: functional
SMILES,viability at 10 µM (HT-29 [1]) [%],viability at 10 µM (MCF7 [2]) [%],viability at 10 µM (A2780 [3]) [%],viability at 10 µM (PANC-1 [4]) [%],viability at 10 µM (HeLa [5]) [%],viability at 100 µM (A2780 [6]) [%],MTD (A549 [7]) [mM],viability at 100 µM (MCF7 [8]) [%],viability at 10 µM (MOLT-4 [9]) [%],IC50 (A549 [10]) [mM],viability at 10 µM (Jurkat [11]) [%],viability at 100 µM (HT-29 [12]) [%],viability at 100 µM (Jurkat [13]) [%],viability at 100 µM (MOLT-4 [14]) [%],viability at 100 µM (HeLa [15]) [%],viability at 100 µM (MOLT-4 [16]) [%],viability at 10 µM (SAOS-2 [17]) [%],viability at 10 µM (A549 [18]) [%],viability at 100 µM (SAOS-2 [19]) [%],viability at 100 µM (PANC-1 [20]) [%],further results
OCCN1CCN(CC(O)COc2ccc3ccccc3c2)CC1 (stereo unspecified),92,93,99,101,109,91,0.02,93,109,0.31,97,103,96,100,116,65,98,102,91,95,"viability at 48 h, 10 µM [21]: 103%; viability at 48 h, 100 µM [22]: 98%; viability at 100 µM (A549 [23]): 102%"
OCCN1CCN(CC(O)COc2ccccc2)CC1 (stereo unspecified),97,104,96,90,95,96,0.59,98,92,5.78,104,97,91,96,107,57,102,97,96,108,"viability at 48 h, 10 µM [21]: 101%; viability at 48 h, 100 µM [22]: 101%; viability at 100 µM (A549 [23]): 99%"
COc1cc([N+](=O)[O-])ccc1OCC(O)CN1CCN(CCO)CC1 (stereo unspecified),99,103,99,92,101,95,0.78,98,92,4.45,101,111,92,99,108,59,103,93,94,105,"MST (Mus musculus [24]): 11 days; Activity [25]: 27.8 g; Activity [26]: Non-Toxic; Activity (Mus musculus [27]): Active; Activity [28]: Non-Toxic; Activity (Mus musculus [29]): Active; viability at 48 h, 10 µM [21]: 97%; Activity (Mus musculus [30]): 26.1 g; Activity [31]: 28.5 g; Activity (Mus musculus [32]): Active; viability at 48 h, 100 µM [22]: 97%; viability at 100 µM (A549 [23]): 105%; Activity [33]: 103%; Activity (Mus musculus [34]): 101%; Activity (Mus musculus [35]): 26.5 g"
